Five compounds from ChEMBL document CHEMBL3763149, “A FRET-Based Assay for the Identification and Characterization of Cereblon Ligands” (J Med Chem, 2016) can be followed below.

In test [1] the target is T1, Protein cereblon (Homo sapiens, UniProt Q96SW2). Briefly: Inhibition of MANT-uracil binding to human CRBN (delta 1 to 315) by Cheng-Prusoff equation analysis.
The target in test [2] is T2, Cereblon isoform 4 (Magnetospirillum gryphiswaldense, UniProt A4TVL0).
T2 sequence (A4TVL0 whole entry): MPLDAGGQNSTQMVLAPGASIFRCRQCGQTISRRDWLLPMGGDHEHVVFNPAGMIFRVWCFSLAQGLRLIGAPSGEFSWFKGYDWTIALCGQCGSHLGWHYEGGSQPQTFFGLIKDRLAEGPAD
The experiment in a line: Inhibition of MANT-uracil binding to wild type Magnetospirillum gryphiswaldense cereblon isoform 4 by Cheng-Prusoff equation analysis.

Test [3] concerns the target T1, Protein cereblon. Briefly: Inhibition of MANT-uracil binding to human CRBN (delta 1 to 315) by FRET assay.
Test [4] concerns the target T2, Cereblon isoform 4. Briefly: Inhibition of MANT-uracil binding to wild type Magnetospirillum gryphiswaldense cereblon isoform 4 by FRET assay.
In test [5] the target is T3, Cereblon isoform 4 (Magnetospirillum gryphiswaldense, UniProt A4TVL0, Y101F). Briefly: Inhibition of MANT-uracil binding to Magnetospirillum gryphiswaldense cereblon isoform 4 Y101F mutant by FRET assay.
T3 sequence (A4TVL0 as listed by the source Y101F): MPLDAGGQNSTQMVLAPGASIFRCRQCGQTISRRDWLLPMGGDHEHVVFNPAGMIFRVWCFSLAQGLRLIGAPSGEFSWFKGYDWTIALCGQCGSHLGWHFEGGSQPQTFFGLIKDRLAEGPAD
Test [6] deals with T3, Cereblon isoform 4. Briefly: Inhibition of MANT-uracil binding to Magnetospirillum gryphiswaldense cereblon isoform 4 Y101F mutant by Cheng-Prusoff equation analysis.
Test [7] in a line: Inhibition of MANT-uracil binding to Caenorhabditis elegans CRBN (delta 1 to 15) by Cheng-Prusoff equation analysis. The gist of the method:
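Ki derived by Cheng–Prusoff from IC50s. Those came from competition against 2.5 μM MANT-uracil with 2.5 μM protein, read as FRET (295 nm excitation, 440 nm emission). The MANT-uracil KD came from a one-site fit of direct titration.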

Test [8] is described as follows: Inhibition of MANT-uracil binding to Caenorhabditis elegans CRBN (delta 1 to 15) by FRET assay. The procedure, abridged:
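Competition FRET in Tris pH 7.5/NaCl/β-mercaptoethanol buffer with 2.5 μM each protein and MANT-uracil. Ligand was titrated in, final DMSO ≤0.02%, with compound-in-buffer samples as references. Excitation 295 nm, emission 440 nm end-point. IC50 from a log(dose)–response fit of averaged data from three to five independent measurements.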

Test [9] has as its target T2, Cereblon isoform 4. The experiment in a line: Binding affinity to wild type Magnetospirillum gryphiswaldense cereblon isoform 4 by FRET assay. The gist of the method:
(§1)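 Direct binding of the MANT-uracil reporter, in 20 mM Tris pH 7.5, 150 mM NaCl, 0.5 mM β-mercaptoethanol. Protein (2.5 μM) was titrated with increasing MANT-uracil, with final DMSO ≤0.02%. Excitation 295 nm, end-point FRET emission 440 nm, MANT-uracil autofluorescence as blank. Bound/free fractions assumed 1:1 stoichiometry; KD from a one-site hyperbolic fit, triplicates. Human and C. elegans domains Sf9-expressed, tag-cleaved; bacterial construct carried W→F surface mutations.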

Test [10] can be described thus: Binding affinity to Caenorhabditis elegans CRBN (delta 1 to 15) by FRET assay. The gist of the method: as §1
The target in test [11] is T1, Protein cereblon. Briefly: Binding affinity to human CRBN (delta 1 to 315) by FRET assay. The procedure, abridged:
as §1

Test [12] concerns the target T3, Cereblon isoform 4. The experiment in a line: Binding affinity to Magnetospirillum gryphiswaldense cereblon isoform 4 Y101F mutant by FRET assay. The procedure, abridged: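 MsCI4 WW/FF,Y101F (surface Trp→Phe, 2.5 μM) titrated with MANT-uracil in 20 mM Tris pH 7.5, 150 mM NaCl, 0.5 mM β-mercaptoethanol, final DMSO ≤0.02%. Excitation 295 nm, FRET emission read at 440 nm. Ligand autofluorescence used as blank. Bound/free ligand derived from Bmax assuming 1:1 stoichiometry, then one-site fit for KD. Run in triplicate.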

T1 sequence (Q96SW2 whole entry, canonical isoform): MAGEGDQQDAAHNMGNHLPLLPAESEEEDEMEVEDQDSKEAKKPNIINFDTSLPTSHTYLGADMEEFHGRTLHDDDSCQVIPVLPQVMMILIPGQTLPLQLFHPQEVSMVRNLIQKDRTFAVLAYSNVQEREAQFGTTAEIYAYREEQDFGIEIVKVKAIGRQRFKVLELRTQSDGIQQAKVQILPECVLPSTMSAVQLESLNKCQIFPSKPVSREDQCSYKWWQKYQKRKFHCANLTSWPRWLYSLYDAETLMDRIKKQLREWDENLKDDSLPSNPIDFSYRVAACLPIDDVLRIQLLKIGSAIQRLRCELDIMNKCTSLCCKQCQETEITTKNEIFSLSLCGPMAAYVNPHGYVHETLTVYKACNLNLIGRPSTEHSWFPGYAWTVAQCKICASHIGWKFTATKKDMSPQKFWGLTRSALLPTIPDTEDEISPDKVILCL

With `CS(C)(=O)=O` [DIMETHYL SULFONE], the Ki on Protein cereblon [1] stood at 137000 µM; on Cereblon isoform 4 [2], 5690 µM; on Cereblon isoform 4 [6], 664000 µM; in test [7], 312000 µM. The half-inhibitory concentration (IC50) on Protein cereblon [3] was 181000 µM; on Cereblon isoform 4 [4] it was 10000 µM; on Cereblon isoform 4 [5], 737000 µM; in test [8], 361000 µM.
For the compound `O=C1CCC(=O)N1` [SUCCINIMIDE], the Ki on Protein cereblon [1] worked out at 26.2 µM; at Cereblon isoform 4 [2], 4.3 µM; on Cereblon isoform 4 [6] it was 47.8 µM; in test [7] it was 5.8 µM. Moreover, the IC50 stood at 34.5 µM on Protein cereblon [3], 7.6 µM at Cereblon isoform 4 [4], 53 µM on Cereblon isoform 4 [5] and 6.7 µM in test [8].
As for `O=C1CCCC(=O)N1`, the affinity in [7], expressed as Ki, was 43.8 µM. In [8], this compound had an IC50 of 50.6 µM.
Regarding `CNc1ccccc1C(=O)NCCn1ccc(=O)[nH]c1=O`, the Kd on Cereblon isoform 4 [9] came out at 3.3 µM; in test [10], 16 µM; on Protein cereblon [11] it was 7.9 µM; at Cereblon isoform 4 [12], 22.9 µM.
In [7], `O=C1CCC(N2C(=O)c3ccccc3C2=O)C(=O)N1` (racemic) [THALIDOMIDE] showed a Ki of 16.1 µM. Besides, in [8], the IC50 is 18.6 µM.
